Measurements collected from several papers.
Compare with care: the assays were run in different laboratories.
Target: Bone morphogenetic protein receptor type-2 (BMPR2, Homo sapiens, UniProt Q13873)
Residues used in one study (Q13873 27-1038): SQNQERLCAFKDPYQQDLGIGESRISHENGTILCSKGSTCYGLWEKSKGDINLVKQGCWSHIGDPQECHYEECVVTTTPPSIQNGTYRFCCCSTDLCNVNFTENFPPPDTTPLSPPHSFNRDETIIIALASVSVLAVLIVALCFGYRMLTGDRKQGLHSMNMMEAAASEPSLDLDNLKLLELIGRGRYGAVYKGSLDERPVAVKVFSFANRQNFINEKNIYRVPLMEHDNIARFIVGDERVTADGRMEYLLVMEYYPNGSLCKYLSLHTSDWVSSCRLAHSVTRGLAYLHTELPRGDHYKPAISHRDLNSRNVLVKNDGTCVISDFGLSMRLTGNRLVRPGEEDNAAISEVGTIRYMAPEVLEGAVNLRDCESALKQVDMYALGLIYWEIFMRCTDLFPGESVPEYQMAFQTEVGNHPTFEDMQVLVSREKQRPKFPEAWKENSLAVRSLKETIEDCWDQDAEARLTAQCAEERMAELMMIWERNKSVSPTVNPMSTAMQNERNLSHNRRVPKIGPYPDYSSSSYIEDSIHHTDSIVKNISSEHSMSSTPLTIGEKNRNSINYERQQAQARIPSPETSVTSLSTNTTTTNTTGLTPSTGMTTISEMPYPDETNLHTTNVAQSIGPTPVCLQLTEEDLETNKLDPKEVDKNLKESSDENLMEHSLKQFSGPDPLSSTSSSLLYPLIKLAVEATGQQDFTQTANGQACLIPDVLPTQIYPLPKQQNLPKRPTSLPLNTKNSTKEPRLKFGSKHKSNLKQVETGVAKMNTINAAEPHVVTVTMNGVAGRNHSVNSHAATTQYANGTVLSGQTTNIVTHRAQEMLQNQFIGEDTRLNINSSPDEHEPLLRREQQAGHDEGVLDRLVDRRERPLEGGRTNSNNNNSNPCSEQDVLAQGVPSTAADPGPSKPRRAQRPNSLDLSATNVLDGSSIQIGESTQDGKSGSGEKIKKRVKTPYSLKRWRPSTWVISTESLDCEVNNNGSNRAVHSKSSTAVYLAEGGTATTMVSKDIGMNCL

Compound | test | setting | remaining binding
C[C@@H]1CCN(c2nccc(-c3cnn4ncccc34)n2)C1 | binding | 1 µM | 90%
CNC(=O)[C@@H]1CC[C@@H](n2c(-c3ccc4cnccc4c3)nc3ccc(C(=O)NCc4cccc(C(N)=O)c4)cc32)C1 | binding, competition with immobilised ligand | 1 µM | 0.25%
C[C@@H]1CN(c2ccc3ncc(-c4ccc5[nH]nc(C6CC6)c5c4)n3n2)C[C@H](C)O1 | binding, competition with immobilised ligand | 50 nM | 89%
CN(c1nccc(-c2cnn3ncccc23)n1)C1CC1 | binding | 1 µM | 100%
NS(=O)(=O)c1cc(NC(=O)Cc2ccccc2)ccc1Oc1cccc(Cl)c1 | cell-free assay, competition with immobilised ligand | 1 µM | 73%
COc1cnc(Nc2cccc(S(N)(=O)=O)c2)nc1N1CCN(c2ccccc2)CC1 | binding, competition with immobilised ligand | 1 µM | 0.1%
Cc1cnn2ncc(-c3ccnc(N(C)C)n3)c2c1 | binding | 1 µM | 99%
N#Cc1ccccc1CSc1nnc2c(n1)[nH]c1ccccc12 | binding, competition with immobilised ligand | 10 µM | 90%
Cc1c(NC(=O)c2cc(C(N)=O)nc3cc(F)ccc23)c(C(F)(F)F)nn1Cc1ccc(C(C)(C)C)cc1 | cell-free assay, competition with immobilised ligand | 1 µM | 100%
COc1ccnn2ncc(-c3ccnc(N(C)C)n3)c12 | binding | 1 µM | 65%
CS(=O)(=O)c1cc(C2(NC(=O)c3cncc4c3cnn4-c3ccc(F)cc3)CC2)ccn1 | cell-free assay, competition with immobilised ligand | 1 µM | 99%
N[C@H]1CCN(c2nccc(-c3cnn4ncccc34)n2)C1 | binding | 1 µM | 100%
CSc1cccnc1N1CCN(Cc2nc3ccccc3[nH]2)CC1 | cell-free assay, competition with immobilised ligand | 1 µM | 80%
c1cncc(-c2cccc(Nc3nccc(NC4CCCCC4)n3)c2)c1 | binding, competition with immobilised ligand | 10 µM | 40%
O=C(Nc1c[nH]nc1C(=O)NC1CCNCC1)c1cc(F)cc(F)c1 | binding, competition with immobilised ligand | 1 µM | 100%
O=C(c1ccc(Nc2ncc(Cl)c(-c3cc4ccccc4s3)n2)cc1)N1CCC(N2CCCC2)CC1 | binding, competition with immobilised ligand | 1 µM | 29%
CC1CCCN1c1nccc(-c2cnn3ncccc23)n1 (stereo not drawn) | binding | 1 µM | 97%
O=C(O)c1cc(-c2ccc(C3CCNCC3)cc2)c2ccc(-c3ccc(C(F)(F)F)cc3)cc2c1 | cell-free assay, competition with immobilised ligand | 1 µM | 100%
O=C(NCCCN1CCOCC1)c1ccc(Nc2ncc(Cl)c(-c3ccc(Cl)s3)n2)cc1 | binding, competition with immobilised ligand | 1 µM | 55%
CCC(=N\O)/C(C)=C/c1ccc(F)cc1 | cell-free assay, competition with immobilised ligand | 1 µM | 81%
CN(C)c1nccc(-c2cnn3ncccc23)n1 | binding | 1 µM | 99%
CCCCN(CCCC)C(=O)CN1C[C@@H](c2cc(OC)c3c(c2)OCO3)[C@H](C(=O)O)[C@H]1CC(C)(C)CCC | cell-free assay, competition with immobilised ligand | 1 µM | 86.7%
CC(C)(C)c1ccc(-c2nc(CBr)nn2-c2cccc(O)c2)cc1 | cell-free assay, competition with immobilised ligand | 10 µM | 81%
O=C(c1ccc(Nc2ncc(Cl)c(-c3ccc(Cl)s3)n2)cc1)N1CCC(N2CCCC2)CC1 | binding, competition with immobilised ligand | 1 µM | 28%
